Drawing on ChEMBL document CHEMBL3351317 (J Med Chem, 2014), this text covers logD and hepatocyte CLint for 10 molecules.

Series [1] can be described thus: Distribution coefficient, log D between 1-octonol and aqueous phosphate buffer at pH 7.4. Format: physicochemical. As to conditions: 1-octanol/aqueous phosphate buffer. The essentials: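 logD measured as distribution between 1-octanol and aqueous phosphate buffer, pH 7.4.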
A short description of series [2]: Intrinsic clearance in rat hepatocytes assessed per million cells. It counts as ADME, cell-based, Hepatocyte. As to conditions: read-out: CLH.

What is called logD is lipophilicity at a set pH, counting ionised and neutral species. A high value points to a more lipophilic compound. `C[C@@H]1CN(c2nnc(C(F)(F)F)o2)CCN1c1ncc(OCc2ccc(S(C)(=O)=O)cc2F)cn1` displayed a logD in series [1] of 3.
Regarding `C[C@@H]1CN(c2nnc(C(F)(F)F)o2)CCN1c1ncc(OCc2ccc(S(C)(=O)=O)cc2C#N)cn1`, in series [1], the logD amounted to 2.6.
The same measure, in the same setting: for `C[C@@H]1CN(c2nnc(C(F)(F)F)o2)CCN1c1ncc(OCc2ccc(C#N)cc2C#N)cn1` the value was 2.8; for `C[C@@H]1CN(c2nnc(C(F)(F)F)o2)CCN1c1ncc(OCc2ccc(S(C)(=O)=O)cc2)cn1`, 2.8.
The same measure, in the same setting: the figure for `C[C@@H]1CN(c2nnc(C(F)(F)F)o2)CCN1c1ncc(OCc2ccc(CS(C)(=O)=O)cc2)cn1` is 2.6; for `C[C@@H]1CN(c2nnc(C(F)(F)F)o2)CCN1c1ncc(OCc2ccc(C#N)cc2F)cn1` it is 3.8.
On the same count and under the same terms, for `C[C@@H]1CN(c2nnc(C(F)(F)F)o2)CCN1c1ncc(OCc2ccc(-n3cnnn3)cc2F)cn1` the value was 3.6.
Molecule `C[C@@H]1CN(c2nnc(C(F)(F)F)o2)CCN1c1ncc(OCc2ccc(CS(C)(=O)=O)cc2F)cn1` registered a logD in series [1] of 2.9. For the same molecule, in series [2], the hepatocyte CLint was determined as 9 µL/min/1e6 cells.
`C[C@@H]1CN(c2nnc(C(F)(F)F)o2)CCN1c1ncc(OCc2ccc(OS(C)(=O)=O)cc2F)cn1`: the logD in series [1] stood at 3.7.
For `C[C@@H]1CN(c2nnc(C(F)(F)F)o2)CCN1c1ncc(OCc2ccc(C[S+](C)[O-])cc2F)cn1` (some centres not stated), in series [1], the logD was determined as 2.6. Also, the hepatocyte CLint in series [2] was 53 µL/min/1e6 cells.
